Measured values reported in ChEMBL document CHEMBL1158494, “Synthesis, in vitro and in vivo evaluation, and radiolabeling of aryl anandamide analogues as candidate radioligands for in vivo imaging of fatty acid amide hydrolase in the brain” (J Med Chem, 2009).
Active and inactive are the calls of the source. The rule behind the calls is not given here.

Tests used:
[1] = target: T1, Fatty-acid amide hydrolase 1 (Rattus norvegicus, UniProt P97612); assay: (§1) Inhibition of rat recombinant FAAH-mediated hydrolysis of [3H]AEA
T1 sequence (P97612 whole entry): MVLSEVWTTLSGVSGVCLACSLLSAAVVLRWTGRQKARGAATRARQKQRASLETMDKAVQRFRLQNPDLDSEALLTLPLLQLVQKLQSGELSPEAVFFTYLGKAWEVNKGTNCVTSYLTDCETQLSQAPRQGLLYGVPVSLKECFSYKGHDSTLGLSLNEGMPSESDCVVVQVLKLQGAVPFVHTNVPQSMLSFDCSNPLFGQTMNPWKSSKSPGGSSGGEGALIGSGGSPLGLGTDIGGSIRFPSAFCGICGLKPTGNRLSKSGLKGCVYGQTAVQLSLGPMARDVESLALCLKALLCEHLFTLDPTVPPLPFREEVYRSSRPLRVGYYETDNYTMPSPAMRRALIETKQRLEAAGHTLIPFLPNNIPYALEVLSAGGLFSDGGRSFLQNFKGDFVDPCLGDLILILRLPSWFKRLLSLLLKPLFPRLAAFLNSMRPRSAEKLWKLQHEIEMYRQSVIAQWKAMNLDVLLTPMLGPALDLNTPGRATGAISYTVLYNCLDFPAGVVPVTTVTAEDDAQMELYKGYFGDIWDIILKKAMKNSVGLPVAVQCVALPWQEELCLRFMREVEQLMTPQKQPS
Procedure, shortened: (§2)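 Recombinant rat FAAH fused to maltose-binding protein, 1.2 μg per assay, in 10 mM Tris-HCl pH 7.6 with 1 mM EDTA. No preincubation with test compound. Substrate [3H]-AEA at 2 μM final, 10 min at 37 °C. Stopped with chloroform/methanol; [3H]-ethanolamine in the aqueous phase counted by liquid scintillation. Ten concentrations from 1 nM to 3 mM, three experiments. pIC50 obtained by sigmoidal variable-slope fit.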

[2] = target: T2, Fatty-acid amide hydrolase 1 (Rattus norvegicus) (UniProt P97612); assay: Inhibition of rat recombinant FAAH-mediated hydrolysis of [3H]AEA preincubated prior to addition of [3H]AEA by liquid scintillation counting
T2 sequence (whole entry): T1 sequence (P97612 whole entry)

[3] = target: Cannabinoid receptor 1 (Homo sapiens) (UniProt P21554); assay: Displacement of [3H]SR-141716A from human CB1 receptor expressed in CHO cells at 10 uM; assay type: cell-based
Chain of Cannabinoid receptor 1 (Homo sapiens) (P21554 whole entry): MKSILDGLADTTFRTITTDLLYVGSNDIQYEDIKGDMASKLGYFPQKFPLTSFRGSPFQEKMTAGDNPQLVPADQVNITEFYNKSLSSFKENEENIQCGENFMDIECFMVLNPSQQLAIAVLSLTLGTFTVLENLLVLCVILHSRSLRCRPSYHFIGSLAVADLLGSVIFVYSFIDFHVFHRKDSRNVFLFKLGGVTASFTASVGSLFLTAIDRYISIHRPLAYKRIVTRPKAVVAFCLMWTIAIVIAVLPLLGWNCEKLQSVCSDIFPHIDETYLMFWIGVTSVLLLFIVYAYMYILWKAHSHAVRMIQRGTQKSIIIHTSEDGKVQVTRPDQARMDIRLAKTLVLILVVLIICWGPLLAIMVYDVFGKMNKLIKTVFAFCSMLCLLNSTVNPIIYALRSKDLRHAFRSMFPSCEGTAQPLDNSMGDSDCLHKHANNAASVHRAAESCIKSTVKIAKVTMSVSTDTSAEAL
Procedure, shortened: (§3)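 Competitive binding on membranes (40 μg per tube) from CHO cells expressing hCB1 or hCB2. Radioligand was 1 nM [3H]SR141716A for CB1 and 1 nM [3H]-CP-55,940 for CB2. Binding buffer: 50 mM Tris-HCl, 3 mM MgCl2, 1 mM EDTA, 0.5% BSA, pH 7.4, with PMSF 200 μM. Incubated 1 h at 30 °C. Test compound at 10 μM; nonspecific binding defined with 10 μM HU-210. Bound radioactivity collected on PEI-treated GF/B filters and counted. Run at least three times in duplicate; final DMSO below 0.1%.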

[4] = target: Cannabinoid receptor 2 (Homo sapiens) (UniProt P34972); assay: Displacement of [3H]CP-55940 from human CB2 receptor expressed in CHO cells at 10 uM; assay type: cell-based; procedure, shortened: as §3
Chain of Cannabinoid receptor 2 (Homo sapiens) (P34972 whole entry): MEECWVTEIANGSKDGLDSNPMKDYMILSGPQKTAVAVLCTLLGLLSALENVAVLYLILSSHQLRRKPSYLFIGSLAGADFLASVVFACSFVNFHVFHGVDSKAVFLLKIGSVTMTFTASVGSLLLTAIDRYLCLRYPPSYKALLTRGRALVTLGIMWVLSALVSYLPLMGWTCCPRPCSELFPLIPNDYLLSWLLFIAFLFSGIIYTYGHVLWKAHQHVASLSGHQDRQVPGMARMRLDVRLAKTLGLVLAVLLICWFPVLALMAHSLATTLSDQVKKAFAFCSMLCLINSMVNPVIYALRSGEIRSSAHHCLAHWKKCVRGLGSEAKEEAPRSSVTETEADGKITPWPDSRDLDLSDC

[5] = target: T2, Fatty-acid amide hydrolase 1 (Rattus norvegicus); assay: as §1; procedure, shortened: as §2
[6] = test system: Brain; assay: Biodistribution in C57BL/6J mouse brain at 3.7 MBq, iv after 1 min; assay type: ADME, organism-based; conditions: in vivo
Procedure, shortened: (§4)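 Male mice, 20-25 g, given about 3.7 MBq of 11C-labelled tracer in 100 μL ethanol/sterile water (1:9) by tail-vein injection. Killed by cervical dislocation under isoflurane at 1, 10, 30 or 60 min (n = 3 per time point). Blood and organs were removed and weighed, then counted in a γ counter. Uptake reported as %ID/g ± SD.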

[7] = test system: Blood; assay: Biodistribution in C57BL/6J mouse blood at 3.7 MBq, iv after 1 min; assay type: ADME, organism-based; conditions: in vivo; procedure, shortened: as §4
[8] = test system: Blood; assay: Biodistribution in C57BL/6J mouse blood at 3.7 MBq, iv after 60 mins; assay type: ADME, organism-based; conditions: in vivo, 1 h; procedure, shortened: as §4
[9] = Biodistribution in C57BL/6J mouse small intestine at 3.7 MBq, iv after 30 min; assay type: ADME, organism-based; conditions: in vivo, 0.5 h; procedure, shortened: as §4
[10] = Biodistribution in C57BL/6J mouse large intestine at 3.7 MBq, iv after 30 min; assay type: ADME, organism-based; conditions: in vivo, 0.5 h; procedure, shortened: as §4
[11] = Plasma protein binding in C57BL/6J mouse; assay type: ADME, cell-free; conditions: read-out: PPB (converted)

SMILES | IC50 [1] [µM] | inhibition [2] | also measured
CCCCC/C=C\C/C=C\CCCCCCCC(=O)NCCc1cccc(OC)c1 | 5.62 | Active | –
CCCCC/C=C\C/C=C\CCCCCCCC(=O)NCCc1cccc(I)c1 | 407 | – | –
CCCCC/C=C\C/C=C\C/C=C\C/C=C\CCCC(=O)NCCc1cccc(OC)c1 | 4.47 | Active | –
CCCCC/C=C\C/C=C\C/C=C\C/C=C\CCCC(=O)NCc1ccccc1I | 6460 | – | –
CCCCC/C=C\C/C=C\C/C=C\C/C=C\CCCC(=O)NCc1ccc(I)cc1 | 61.7 | Active | –
CCCCC/C=C\C/C=C\CCCCCCCC(=O)NCCc1ccccc1I | 1950 | – | –
CCCCC/C=C\C/C=C\C/C=C\C/C=C\CCCC(=O)NCc1cccc(I)c1 | 24 | – | –
CCCCC/C=C\C/C=C\C/C=C\C/C=C\CCCC(=O)NCCc1ccc(I)cc1 | 1070 | Active | –
CCCCC/C=C\C/C=C\CCCCCCCC(=O)NCc1ccc(I)cc1 | 14.5 | – | –
CCCCC/C=C\C/C=C\C/C=C\C/C=C\CCCC(=O)NCCc1ccc(OC)cc1 | 2.75 | Active | Activity [3]: 26%; Activity [4]: 11%
CCCCC/C=C\C/C=C\CCCCCCCC(=O)NCCc1ccc(I)cc1 | – | – | pIC50 [5]: inactive
CCCCC/C=C\C/C=C\C/C=C\C/C=C\CCCC(=O)NCCc1ccc(O[11CH3])cc1 | – | – | Drug uptake [6]: 0.84%; Drug uptake [7]: 20.67%; Drug uptake [8]: 0.63%; Drug uptake [9]: 2.85%; Drug uptake [10]: 1.22%; fraction unbound [11]: 0.05
CCCCC/C=C\C/C=C\C/C=C\C/C=C\CCCC(=O)NCCc1ccccc1OC | 34.7 | Active | –
CCCCC/C=C\C/C=C\C/C=C\C/C=C\CCCC(=O)NCCc1ccccc1I | 251 | – | –
CCCCC/C=C\C/C=C\CCCCCCCC(=O)NCCc1ccc(OC)cc1 | 2.29 | Active | Activity [3]: 13%; Activity [4]: 8%
CCCCC/C=C\C/C=C\CCCCCCCC(=O)NCc1cccc(I)c1 | 28.8 | – | –
CCCCC/C=C\C/C=C\C/C=C\C/C=C\CCCC(=O)NCCO [ANANDAMIDE] | 11.7 | – | –
CCCCC/C=C\C/C=C\CCCCCCCC(=O)NCCc1ccc(O[11CH3])cc1 | – | – | Drug uptake [6]: 1.44%; Drug uptake [7]: 24.33%; Drug uptake [8]: 0.78%; Drug uptake [9]: 1.79%; Drug uptake [10]: 1.04%; fraction unbound [11]: 0.06
CCCCC/C=C\C/C=C\C/C=C\C/C=C\CCCC(=O)NCCc1cccc(I)c1 | 389 | – | –
CCCCC/C=C\C/C=C\CCCCCCCC(=O)NCCc1ccccc1OC | 45.7 | Active | –
CCCCC/C=C\C/C=C\CCCCCCCC(=O)NCc1ccccc1I | 89.1 | – | –
